Test results: ChEMBL document CHEMBL2086343, “Design, synthesis and antibacterial activity of minor groove binders: the role of non-cationic tail groups” (Eur J Med Chem, 2012)
≈ marks a conversion by molar mass, not a printed value. Calls of active or inactive are those of the source. No cut-off for these calls is given here.

What was measured:
Staphylococcus aureus = assay: Antibacterial activity against Staphylococcus aureus; format: functional
hERG (KCNH2) = hERG (KCNH2) (Homo sapiens, UniProt Q12809); assay: Displacement of [3H]astemizole from human hERG transfected in HEK293 cells at 10 uM after 1 hr by scintillation counter; format: cell-based; details: HEK293 cells transfected with human hERG, probe [3H]astemizole
How it was run: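 Membranes came from hERG-transfected HEK293 cells (grown at 37 °C, 5% CO₂), homogenised and spun at 200,000 g. About 200,000 cells per tube were incubated 1 h at 30 °C with 0.5 nM [³H]astemizole and compound at 10 µM in HEPES pH 7.4 buffer. Non-specific binding was set with 10 µM unlabelled astemizole. Samples were filtered (GF/B) and counted by scintillation. Triplicates, n = 3.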

Nucleic Acid [1] = assay: Binding affinity to HexA DNA at <10 uM after 30 mins by DNase 1 footprinting assay; format: nucleic-acid assay
How it was run: (§1)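 DNase I footprinting used 3'-end radiolabelled DNA (<10 nM) in 10 mM Tris-HCl pH 7.5 with 0.1 mM EDTA. It was incubated with ligand for at least 30 min at room temperature, then digested 1 min with about 0.01 units/mL DNase I (with NaCl, MgCl₂, MnCl₂). Fragments were resolved on 8% denaturing polyacrylamide/8 M urea gels and read by phosphorimaging.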

Nucleic Acid [2] = assay: Binding affinity to HexB DNA at <10 uM after 30 mins by DNase 1 footprinting assay; format: nucleic-acid assay
Nucleic Acid [3] = assay: Binding affinity to 5'GCGATATATGCG3' DNA sequence assessed as change in melting temperature by thermal denaturation assay; format: nucleic-acid assay
How it was run: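 Oligonucleotide and its complement at 6×10^-6 M, mixed with MGB at the chosen ratio, in 10 mM PBS pH 7.4 with 50 mM NaCl. Heated 10→80 °C and cooled 80→10 °C at 0.5 °C/min. Absorbance was read at 260 nm, and Tm was taken from the derivative maxima.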

Nucleic Acid [4] = assay: Binding affinity to HexRev DNA at <10 uM after 30 mins by DNase 1 footprinting assay; format: nucleic-acid assay; how it was run: as §1

Chain of hERG (KCNH2) (Q12809 whole entry): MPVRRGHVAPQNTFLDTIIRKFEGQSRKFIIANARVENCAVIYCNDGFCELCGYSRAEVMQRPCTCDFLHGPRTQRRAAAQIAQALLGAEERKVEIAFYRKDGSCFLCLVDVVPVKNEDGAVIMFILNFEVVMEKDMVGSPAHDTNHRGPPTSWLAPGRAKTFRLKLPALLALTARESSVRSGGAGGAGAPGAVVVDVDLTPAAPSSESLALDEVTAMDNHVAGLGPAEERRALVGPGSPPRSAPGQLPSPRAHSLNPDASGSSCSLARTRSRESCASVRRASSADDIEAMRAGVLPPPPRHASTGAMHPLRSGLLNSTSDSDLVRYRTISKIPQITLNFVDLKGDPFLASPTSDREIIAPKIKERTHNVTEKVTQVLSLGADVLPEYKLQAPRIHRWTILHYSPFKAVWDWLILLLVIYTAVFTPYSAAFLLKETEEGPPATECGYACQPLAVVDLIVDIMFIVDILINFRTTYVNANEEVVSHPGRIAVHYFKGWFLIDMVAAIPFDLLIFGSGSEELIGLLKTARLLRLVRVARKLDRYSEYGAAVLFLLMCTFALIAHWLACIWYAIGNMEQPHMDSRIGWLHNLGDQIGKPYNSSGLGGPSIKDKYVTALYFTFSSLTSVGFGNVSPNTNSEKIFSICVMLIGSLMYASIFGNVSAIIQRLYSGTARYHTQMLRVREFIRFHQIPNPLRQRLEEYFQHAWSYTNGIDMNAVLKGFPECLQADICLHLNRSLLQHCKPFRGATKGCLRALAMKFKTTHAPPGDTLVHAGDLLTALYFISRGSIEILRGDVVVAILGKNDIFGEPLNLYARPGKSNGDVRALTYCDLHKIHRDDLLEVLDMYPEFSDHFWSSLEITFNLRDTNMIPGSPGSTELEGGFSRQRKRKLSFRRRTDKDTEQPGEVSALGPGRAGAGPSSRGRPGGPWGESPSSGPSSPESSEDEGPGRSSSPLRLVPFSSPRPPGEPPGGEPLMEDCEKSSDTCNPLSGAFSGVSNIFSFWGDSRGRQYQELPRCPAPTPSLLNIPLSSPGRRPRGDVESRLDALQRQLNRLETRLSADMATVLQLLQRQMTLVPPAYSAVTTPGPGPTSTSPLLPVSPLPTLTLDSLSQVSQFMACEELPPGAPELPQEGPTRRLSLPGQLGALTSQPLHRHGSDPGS

Row | MIC (Staphylococcus aureus) | SMILES | inhibition at 1 h, 10 µM (hERG (KCNH2)) | further results
1 | inactive | CN/C(=N\C#N)NCCNC(=O)c1cc(NC(=O)c2cc(NC(=O)c3ccc(/C=C/c4cccc(OC)c4)cc3)cn2C)cn1C | 58% | 
2 | 25 µM (≈ 14.6 µg/mL) | COc1cccc(/C=C/c2ccc(C(=O)Nc3cc(C(=O)Nc4cc(C(=O)NCCNC(=N)N)n(C)c4)n(C)c3)cc2)c1 | 69% | 
3 | inactive | COc1cccc(/C=C/c2ccc(C(=O)Nc3cc(C(=O)Nc4cc(C(=O)NCCNC(=O)OC(C)(C)C)n(C)c4)n(C)c3)cc2)c1 | 36% | 
4 | inactive | COc1cccc(/C=C/c2ccc(C(=O)Nc3cc(C(=O)Nc4cc(C(=O)NCCOC(C)=O)n(C)c4)n(C)c3)cc2)c1 |  | 
5 | 2.5 µM (≈ 1.65 µg/mL) | CN/C(=C\[N+](=O)[O-])NCCNC(=O)c1cc(NC(=O)c2cc(NC(=O)c3ccc(/C=C/c4cnc5ccccc5c4)cc3)cn2C)cn1C | 51% | Activity (Nucleic Acid [1]): Active; Activity (Nucleic Acid [2]): Active; ΔTm (Nucleic Acid [3]): 16 °C; Activity (Nucleic Acid [4]): Active
6 | inactive | Cn1cc(NC(=O)c2cc(NC(=O)c3ccc(/C=C/c4cnc5ccccc5c4)cc3)cn2C)cc1C(=O)NCCN | 55% | 
7 | 31 µM (≈ 19.9 µg/mL) | CN/C(=C\[N+](=O)[O-])NCCNC(=O)c1cc(NC(=O)c2cc(NC(=O)c3ccc(/C=C/c4ccc(OC)cc4)nc3)cn2C)cn1C |  | 
8 | 6.25 µM (≈ 3.82 µg/mL) | COc1ccc(/C=C/c2ccc(C(=O)Nc3cc(C(=O)Nc4cc(C(=O)NCCN5CCOCC5)n(C)c4)n(C)c3)cn2)cc1 | 58% | 
9 | 2 µM (≈ 1.22 µg/mL) | COc1cccc(/C=C/c2ccc(C(=O)Nc3cc(C(=O)Nc4cc(C(=O)NCCN5CCOCC5)n(C)c4)n(C)c3)cc2)c1 | 65% | 
10 | inactive | COc1ccc(/C=C/c2ccc(C(=O)Nc3cc(C(=O)Nc4cc(C(=O)NCCNC(=N)N)n(C)c4)n(C)c3)cn2)cc1 |  | 
11 | inactive | CN/C(=C\[N+](=O)[O-])NCCNC(=O)c1cc(NC(=O)c2cc(NC(=O)c3ccc(/C=C/c4cccc(OC)c4)cc3)cn2C)cn1C |  | 
12 | inactive | CN/C(=N\C#N)NCCNC(=O)c1cc(NC(=O)c2cc(NC(=O)c3ccc(/C=C/c4cnc5ccccc5c4)cc3)cn2C)cn1C | 54% | 
13 | 7.8 µM (≈ 4.71 µg/mL) | Cn1cc(NC(=O)c2cc(NC(=O)c3ccc(/C=C/c4cnc5ccccc5c4)cc3)cn2C)cc1C(=O)NCCNC(=N)N |  | Activity (Nucleic Acid [1]): Active; Activity (Nucleic Acid [2]): Active; ΔTm (Nucleic Acid [3]): 29 °C; Activity (Nucleic Acid [4]): Active
14 | inactive | COc1cccc(/C=C/c2ccc(C(=O)Nc3cc(C(=O)Nc4cc(C(=O)NCCO)n(C)c4)n(C)c3)cc2)c1 | 32% | 
15 | inactive | COc1ccc(/C=C/c2ccc(C(=O)Nc3cc(C(=O)Nc4cc(C(=O)NCCOC(C)=O)n(C)c4)n(C)c3)cn2)cc1 |  | 
16 | inactive | COc1ccc(/C=C/c2ccc(C(=O)Nc3cc(C(=O)Nc4cc(C(=O)NCCO)n(C)c4)n(C)c3)cn2)cc1 |  | 
17 | 0.12 µM (≈ 0.0758 µg/mL) | Cn1cc(NC(=O)c2cc(NC(=O)c3ccc(/C=C/c4cnc5ccccc5c4)cc3)cn2C)cc1C(=O)NCCN1CCOCC1 [MGB-BP-3] | 65% | 
18 | 25 µM (≈ 15.1 µg/mL) | CN(C)CCCNC(=O)c1cc(NC(=O)c2cc(NC(=O)c3ccc(/C=C/c4cnc5ccccc5c4)cc3)cn2C)cn1C | 60% | 
19 | 12.5 µM (≈ 8.22 µg/mL) | Cn1cc(NC(=O)c2cc(NC(=O)c3ccc(/C=C/c4cnc5ccccc5c4)cc3)cn2C)cc1C(=O)NCCNC(=O)C(F)(F)F | 24% | 
